pIC50: −log10 of the molar value. The source made the active and inactive calls. No cut-off for these calls is given here.
Legend:
[1] = biological target: SRSF protein kinase 3 (Homo sapiens) (UniProt Q9UPE1); test: Activity of human MSSK1 kinase at 1 uM
[2] = test system: PC-3; test: Induction of apoptosis in human PC3 cells assessed as PARP cleavage at 4 uM after 24 hrs by Western blot method; type: functional, cell-based
[3] = biological target: Serine/threonine-protein kinase WNK2 (Homo sapiens) (UniProt Q9Y3S1); test: Activity of human WNK2 kinase at 1 uM
Procedure, shortened: (§1)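 Single-concentration screen across a 226-kinase panel run by an outside provider; test compound at 1 μM with 10 μM ATP in every assay. Other conditions not detailed.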

[4] = biological target: Tyrosine-protein kinase Lck (Homo sapiens) (UniProt P06239); test: Activity of human Lck kinase at 1 uM
Procedure, shortened: (§2)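 Single-point kinase profiling: each kinase in a 226-kinase panel tested with compound at 1 μM and ATP at 10 μM in every assay, run by an external screening service.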

[5] = biological target: Tyrosine-protein kinase JAK2 (Homo sapiens) (UniProt O60674); test: Activity of human JAK2 kinase at 1 uM
[6] = biological target: Vascular endothelial growth factor receptor 3 (Homo sapiens) (UniProt P35916); test: Activity of human Flt4 kinase at 1 uM; procedure, shortened: as §2
[7] = biological target: Serine/threonine-protein kinase WNK3 (Homo sapiens) (UniProt Q9BYP7); test: Activity of human WNK3 kinase at 1 uM
Procedure, shortened: (§3)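 Single-point screen in a 226-kinase panel run by an outside service. Test compound at 1 μM with ATP at 10 μM in every assay. Other assay conditions are not given.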

[8] = biological target: Ephrin type-B receptor 3 (Homo sapiens) (UniProt P54753); test: Activity of human EphB3 kinase at 1 uM
[9] = biological target: Interleukin-1 receptor-associated kinase 4 (Homo sapiens) (UniProt Q9NWZ3); test: Activity of human IRAK4 kinase at 1 uM
[10] = biological target: cGMP-dependent protein kinase 1 (Homo sapiens) (UniProt Q13976); test: Activity of human PKG1alpha kinase at 1 uM; procedure, shortened: as §2
[11] = biological target: Ephrin type-A receptor 1 (Homo sapiens) (UniProt P21709); test: Inhibition of EphA1 kinase at 1 uM
Procedure, shortened: (§4)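 Single-point screen within a 226-kinase panel, with compound at 1 μM and ATP at 10 μM in all assays.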

[12] = biological target: Serine/threonine-protein kinase 24 (Homo sapiens) (UniProt Q9Y6E0); test: Activity of human MST3 kinase at 1 uM
[13] = species on record: Homo sapiens; test: Activity of human PKA kinase at 1 uM; procedure, shortened: as §3
[14] = biological target: Platelet-derived growth factor receptor alpha (Homo sapiens) (UniProt P16234); test: Activity of human PDGFRalpha kinase at 1 uM; procedure, shortened: as §3
[15] = biological target: Dual specificity protein kinase CLK3 (Homo sapiens) (UniProt P49761); test: Activity of human CLK3 kinase at 1 uM
[16] = biological target: Tyrosine-protein kinase Blk (Mus musculus) (UniProt P16277); test: Activity of mouse Blk kinase at 1 uM; procedure, shortened: as §1
[17] = biological target: Serine/threonine-protein kinase MRCK beta (Homo sapiens) (UniProt Q9Y5S2); test: Activity of human MRCKbeta kinase at 1 uM
[18] = biological target: Mitogen-activated protein kinase 8 (Homo sapiens) (UniProt P45983); test: Activity of human JNK1-alpha-1 kinase at 1 uM; procedure, shortened: as §2
[19] = biological target: Serine/threonine-protein kinase Nek2 (Homo sapiens) (UniProt P51955); test: Activity of human NEK2 kinase at 1 uM
[20] = test system: PC-3; test: Cell cycle arrest in human PC3 cells by accumulation at G1 phase at 1 uM after 24 hrs by flow cytometry relative to control; type: functional
[21] = Inhibition of CAMK2 by radioactive flashplate assay
[22] = biological target: Tyrosine-protein kinase Yes (Homo sapiens) (UniProt P07947); test: Inhibition of Yes kinase at 1 uM; procedure, shortened: as §4
[23] = test system: PC-3; test: Induction of apoptosis in human PC3 cells assessed as PARP cleavage at 1 uM after 24 hrs by Western blot method; type: functional, cell-based
[24] = biological target: Ephrin type-A receptor 3 (Homo sapiens) (UniProt P29320); test: Activity of human EphA3 kinase at 1 uM
[25] = test system: PC-3; test: Cell cycle arrest in human PC3 cells by accumulation at >4N phase at 4 uM after 48 hrs by flow cytometry relative to control; type: functional
[26] = biological target: Serine/threonine-protein kinase Nek7 (Homo sapiens) (UniProt Q8TDX7); test: Activity of human NEK7 kinase at 1 uM; procedure, shortened: as §3
[27] = biological target: Ephrin type-A receptor 5 (Homo sapiens) (UniProt P54756); test: Activity of human EphA5 kinase at 1 uM; procedure, shortened: as §2
[28] = biological target: Cyclin-dependent kinase 7/ cyclin H (Homo sapiens) (UniProt P51946+P50613); test: Activity of human CDK7/cyclin H/MAT1 kinase at 1 uM; type: protein-complex assay; procedure, shortened: as §2
[29] = test system: PC-3; test: Cell cycle arrest in human PC3 cells by accumulation at S phase at 4 uM after 24 hrs by flow cytometry relative to control; type: functional
Procedure, shortened: (§5)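 DNA content profiles by flow cytometry of PC-3 prostate tumor cells exposed to drug diluted in DMSO for 24 or 48 h. Phase distribution was compared with DMSO-treated control cells.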

[30] = test system: PC-3; test: Cell cycle arrest in human PC3 cells by accumulation at S phase at 1 uM after 24 hrs by flow cytometry relative to control; type: functional; procedure, shortened: as §5
[31] = biological target: Serine/threonine-protein kinase MARK1 (Homo sapiens) (UniProt Q9P0L2); test: Activity of human MARK1 kinase at 1 uM; procedure, shortened: as §2
[32] = biological target: Serine/threonine-protein kinase PAK 3 (Homo sapiens) (UniProt O75914); test: Activity of human PAK3 kinase at 1 uM; procedure, shortened: as §3
[33] = biological target: Casein kinase I isoform delta (Homo sapiens) (UniProt P48730); test: Activity of human CK1delta kinase at 1 uM; procedure, shortened: as §2
[34] = biological target: Tyrosine-protein kinase ABL2 (Mus musculus) (UniProt Q4JIM5); test: Activity of mouse Arg kinase at 1 uM; procedure, shortened: as §1
[35] = biological target: Glycogen synthase kinase-3 alpha (Homo sapiens) (UniProt P49840); test: Activity of human GSK3-alpha kinase at 1 uM
[36] = test system: MDA-MB-231; test: Antiproliferative activity against human MDAMB231 cells after 96 hrs by BrdU cell proliferation ELISA; type: functional, cell-based; settings: MDA-MB-231, 96 h
Procedure, shortened: (§6)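 BrdU incorporation proliferation assay on cultured human tumor lines; IC50 values derived from growth inhibition.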

[37] = biological target: Ribosomal protein S6 kinase alpha-3 (Homo sapiens) (UniProt P51812); test: Activity of human Rsk2 kinase at 1 uM; procedure, shortened: as §3
[38] = biological target: Tyrosine-protein kinase receptor UFO (Homo sapiens) (UniProt P30530); test: Inhibition of Axl kinase at 1 uM; procedure, shortened: as §4
[39] = test system: PC-3; test: Antiproliferative activity against human PC3 cells after 96 hrs by BrdU cell proliferation ELISA; type: functional, cell-based; settings: PC-3, 96 h; procedure, shortened: as §6
[40] = test system: SW480; test: Antiproliferative activity against human SW480 cells after 96 hrs by BrdU cell proliferation ELISA; type: functional, cell-based; settings: SW480, 96 h; procedure, shortened: as §6
[41] = biological target: Misshapen-like kinase 1 (Homo sapiens) (UniProt Q8N4C8); test: Activity of human MINK kinase at 1 uM
[42] = test system: Mitogen-activated protein kinase 14 (Homo sapiens), Q16539 [T106M]; test: Activity of human SAPK2a T106M mutant kinase at 1 uM; procedure, shortened: as §1

Chain of Tyrosine-protein kinase receptor UFO (Homo sapiens) (P30530 whole entry): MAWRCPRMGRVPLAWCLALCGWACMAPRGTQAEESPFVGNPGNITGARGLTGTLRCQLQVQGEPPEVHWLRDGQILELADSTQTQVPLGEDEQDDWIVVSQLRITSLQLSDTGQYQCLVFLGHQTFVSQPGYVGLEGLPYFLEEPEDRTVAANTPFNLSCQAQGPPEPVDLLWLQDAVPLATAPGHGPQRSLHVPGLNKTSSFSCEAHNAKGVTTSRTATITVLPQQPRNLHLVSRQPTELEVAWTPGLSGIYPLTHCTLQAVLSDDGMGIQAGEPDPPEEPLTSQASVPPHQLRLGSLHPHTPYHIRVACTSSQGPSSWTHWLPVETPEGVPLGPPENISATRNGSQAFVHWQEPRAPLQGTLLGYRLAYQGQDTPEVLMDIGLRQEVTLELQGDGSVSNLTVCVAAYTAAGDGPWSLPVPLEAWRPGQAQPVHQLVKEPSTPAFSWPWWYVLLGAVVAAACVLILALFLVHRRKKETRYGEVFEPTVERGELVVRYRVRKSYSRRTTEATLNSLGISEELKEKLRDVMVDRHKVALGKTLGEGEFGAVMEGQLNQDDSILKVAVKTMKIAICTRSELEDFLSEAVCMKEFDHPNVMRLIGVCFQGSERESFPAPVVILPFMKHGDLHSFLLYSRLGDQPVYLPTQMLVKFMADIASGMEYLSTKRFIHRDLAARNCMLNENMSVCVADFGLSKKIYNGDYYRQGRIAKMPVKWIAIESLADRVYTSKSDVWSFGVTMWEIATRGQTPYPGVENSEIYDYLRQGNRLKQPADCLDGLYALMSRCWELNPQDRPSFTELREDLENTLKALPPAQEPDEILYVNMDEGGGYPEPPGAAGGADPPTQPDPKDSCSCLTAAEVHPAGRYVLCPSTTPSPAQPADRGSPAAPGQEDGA
Chain of Casein kinase I isoform delta (Homo sapiens) (P48730 whole entry, looked up, canonical isoform): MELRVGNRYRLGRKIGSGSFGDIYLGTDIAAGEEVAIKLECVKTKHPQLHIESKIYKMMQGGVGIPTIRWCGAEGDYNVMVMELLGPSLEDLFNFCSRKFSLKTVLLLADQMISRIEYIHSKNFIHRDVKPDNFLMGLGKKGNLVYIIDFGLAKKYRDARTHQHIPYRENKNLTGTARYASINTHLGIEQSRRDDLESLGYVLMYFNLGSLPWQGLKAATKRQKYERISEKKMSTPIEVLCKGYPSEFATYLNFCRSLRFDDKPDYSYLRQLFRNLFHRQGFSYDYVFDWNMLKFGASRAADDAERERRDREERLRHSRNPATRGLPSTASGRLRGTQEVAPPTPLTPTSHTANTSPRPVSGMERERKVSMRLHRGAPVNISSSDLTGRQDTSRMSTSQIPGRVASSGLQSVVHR
Chain of Serine/threonine-protein kinase Nek7 (Homo sapiens) (Q8TDX7 whole entry, looked up): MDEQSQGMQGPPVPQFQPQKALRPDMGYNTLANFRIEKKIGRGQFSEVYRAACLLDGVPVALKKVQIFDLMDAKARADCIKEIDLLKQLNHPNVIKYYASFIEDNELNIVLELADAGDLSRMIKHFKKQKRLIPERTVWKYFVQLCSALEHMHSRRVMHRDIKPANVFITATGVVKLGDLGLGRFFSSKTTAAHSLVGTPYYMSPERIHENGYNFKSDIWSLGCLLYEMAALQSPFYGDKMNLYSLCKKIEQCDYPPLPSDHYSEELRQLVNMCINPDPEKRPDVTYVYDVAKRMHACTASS
Chain of Serine/threonine-protein kinase PAK 3 (Homo sapiens) (O75914 whole entry, looked up, canonical isoform): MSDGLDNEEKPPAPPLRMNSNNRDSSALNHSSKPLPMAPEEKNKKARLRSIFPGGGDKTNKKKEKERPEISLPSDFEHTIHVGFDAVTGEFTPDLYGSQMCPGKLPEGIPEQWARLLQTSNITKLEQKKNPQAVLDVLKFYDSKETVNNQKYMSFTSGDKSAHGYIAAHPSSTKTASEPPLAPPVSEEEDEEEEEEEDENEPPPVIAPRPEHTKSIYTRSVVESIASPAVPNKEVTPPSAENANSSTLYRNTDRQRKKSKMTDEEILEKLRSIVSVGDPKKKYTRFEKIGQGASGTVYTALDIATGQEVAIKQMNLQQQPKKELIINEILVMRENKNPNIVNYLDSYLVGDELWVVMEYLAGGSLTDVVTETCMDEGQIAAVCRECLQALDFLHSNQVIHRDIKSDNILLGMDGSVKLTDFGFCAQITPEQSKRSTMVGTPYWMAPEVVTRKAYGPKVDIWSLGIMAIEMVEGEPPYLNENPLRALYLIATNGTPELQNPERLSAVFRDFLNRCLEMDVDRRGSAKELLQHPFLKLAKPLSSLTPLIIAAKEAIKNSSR
Chain of Misshapen-like kinase 1 (Homo sapiens) (Q8N4C8 whole entry, looked up): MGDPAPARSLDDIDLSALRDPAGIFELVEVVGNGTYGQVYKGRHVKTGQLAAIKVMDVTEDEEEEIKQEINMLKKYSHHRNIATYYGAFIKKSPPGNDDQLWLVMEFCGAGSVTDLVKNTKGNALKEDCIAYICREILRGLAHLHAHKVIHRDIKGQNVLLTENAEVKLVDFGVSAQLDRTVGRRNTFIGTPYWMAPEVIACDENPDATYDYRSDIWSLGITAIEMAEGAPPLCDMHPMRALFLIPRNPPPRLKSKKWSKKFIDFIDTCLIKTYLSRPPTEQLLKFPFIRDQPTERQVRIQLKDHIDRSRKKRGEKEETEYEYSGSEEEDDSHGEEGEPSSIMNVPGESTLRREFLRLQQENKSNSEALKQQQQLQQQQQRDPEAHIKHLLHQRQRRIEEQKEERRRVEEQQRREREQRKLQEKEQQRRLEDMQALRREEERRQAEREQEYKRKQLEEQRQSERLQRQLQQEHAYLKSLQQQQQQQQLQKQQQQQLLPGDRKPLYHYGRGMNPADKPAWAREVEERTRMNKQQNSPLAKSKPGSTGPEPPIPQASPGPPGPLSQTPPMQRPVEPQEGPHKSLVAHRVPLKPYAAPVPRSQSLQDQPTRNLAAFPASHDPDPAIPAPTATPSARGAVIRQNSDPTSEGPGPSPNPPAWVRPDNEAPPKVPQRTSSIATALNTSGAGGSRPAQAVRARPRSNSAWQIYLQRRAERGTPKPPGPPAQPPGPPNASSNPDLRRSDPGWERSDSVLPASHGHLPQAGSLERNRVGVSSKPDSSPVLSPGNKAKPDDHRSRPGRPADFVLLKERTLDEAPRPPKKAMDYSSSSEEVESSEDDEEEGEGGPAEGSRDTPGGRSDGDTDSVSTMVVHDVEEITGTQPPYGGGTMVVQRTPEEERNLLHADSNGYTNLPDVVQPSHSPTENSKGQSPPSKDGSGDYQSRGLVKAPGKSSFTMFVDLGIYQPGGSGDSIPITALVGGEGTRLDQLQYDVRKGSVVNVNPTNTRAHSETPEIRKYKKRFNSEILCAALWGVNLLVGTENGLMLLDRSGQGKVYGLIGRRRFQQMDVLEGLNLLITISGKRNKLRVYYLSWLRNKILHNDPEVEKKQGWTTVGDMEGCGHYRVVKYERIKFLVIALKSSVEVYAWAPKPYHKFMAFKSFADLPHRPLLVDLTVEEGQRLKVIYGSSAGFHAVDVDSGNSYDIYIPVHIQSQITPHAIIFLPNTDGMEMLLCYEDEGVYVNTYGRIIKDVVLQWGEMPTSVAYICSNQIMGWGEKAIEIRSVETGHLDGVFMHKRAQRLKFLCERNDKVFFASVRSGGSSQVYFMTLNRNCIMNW
Chain of Serine/threonine-protein kinase Nek2 (Homo sapiens) (P51955 whole entry): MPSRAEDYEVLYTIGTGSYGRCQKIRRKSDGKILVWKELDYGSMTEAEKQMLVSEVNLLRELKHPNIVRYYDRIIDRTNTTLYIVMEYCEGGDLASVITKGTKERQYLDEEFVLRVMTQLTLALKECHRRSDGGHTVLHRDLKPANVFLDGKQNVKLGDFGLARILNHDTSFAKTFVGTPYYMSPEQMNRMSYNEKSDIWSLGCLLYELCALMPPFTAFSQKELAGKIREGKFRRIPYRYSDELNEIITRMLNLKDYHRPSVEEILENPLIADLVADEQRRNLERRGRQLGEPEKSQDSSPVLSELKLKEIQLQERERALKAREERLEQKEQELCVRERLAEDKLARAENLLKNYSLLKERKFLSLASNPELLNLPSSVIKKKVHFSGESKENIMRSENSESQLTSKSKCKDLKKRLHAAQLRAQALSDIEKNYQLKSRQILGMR
Chain of Mitogen-activated protein kinase 8 (Homo sapiens) (P45983 whole entry): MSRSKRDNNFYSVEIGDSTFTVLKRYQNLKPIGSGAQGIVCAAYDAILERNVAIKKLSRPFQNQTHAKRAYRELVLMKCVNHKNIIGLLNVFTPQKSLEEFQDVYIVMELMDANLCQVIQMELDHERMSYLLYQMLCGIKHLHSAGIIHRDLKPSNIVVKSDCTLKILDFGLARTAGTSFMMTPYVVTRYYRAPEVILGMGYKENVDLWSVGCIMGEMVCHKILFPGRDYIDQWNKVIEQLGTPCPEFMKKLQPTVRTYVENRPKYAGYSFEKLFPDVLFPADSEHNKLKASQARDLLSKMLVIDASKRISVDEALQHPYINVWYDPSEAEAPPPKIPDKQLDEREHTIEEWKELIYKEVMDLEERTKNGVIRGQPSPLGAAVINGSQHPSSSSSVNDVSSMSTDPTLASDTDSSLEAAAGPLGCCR
Chain of cGMP-dependent protein kinase 1 (Homo sapiens) (Q13976 whole entry): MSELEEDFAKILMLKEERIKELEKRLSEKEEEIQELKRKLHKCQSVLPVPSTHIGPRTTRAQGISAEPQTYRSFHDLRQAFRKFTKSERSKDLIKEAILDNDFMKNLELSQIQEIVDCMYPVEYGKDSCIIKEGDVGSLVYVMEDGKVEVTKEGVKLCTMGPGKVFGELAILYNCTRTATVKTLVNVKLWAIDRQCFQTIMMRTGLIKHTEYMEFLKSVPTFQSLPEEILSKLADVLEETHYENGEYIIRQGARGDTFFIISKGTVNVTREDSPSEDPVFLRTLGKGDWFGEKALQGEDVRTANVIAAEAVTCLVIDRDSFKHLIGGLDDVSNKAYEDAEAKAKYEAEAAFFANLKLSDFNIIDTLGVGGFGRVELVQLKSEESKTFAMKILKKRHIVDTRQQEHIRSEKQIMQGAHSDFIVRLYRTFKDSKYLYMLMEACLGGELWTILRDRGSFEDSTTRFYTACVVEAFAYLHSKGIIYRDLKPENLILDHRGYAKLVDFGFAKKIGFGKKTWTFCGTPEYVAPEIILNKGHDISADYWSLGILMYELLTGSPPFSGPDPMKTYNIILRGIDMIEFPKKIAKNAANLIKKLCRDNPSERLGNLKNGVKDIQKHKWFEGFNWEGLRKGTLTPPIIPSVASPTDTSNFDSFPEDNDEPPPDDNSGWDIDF

Compound: O=C(O)c1ccc(Nc2ncc3c(n2)-c2ccc(Cl)cc2C(c2c(F)cccc2F)=NC3)cc1 [MLN-8054]
- Activity [1]: 100%
- Activity [2]: Active
- Activity [3]: 109%
- Activity [4]: 59%
- Activity [5]: 92%
- Activity [6]: 6%
- Activity [7]: 88%
- Activity [8]: 95%
- Activity [9]: 97%
- Activity [10]: 103%
- inhibition [11]: 71%
- Activity [12]: 107%
- Activity [13]: 100%
- Activity [14]: 110%
- Activity [15]: 81%
- Activity [16]: 53%
- Activity [17]: 107%
- Activity [18]: 122%
- Activity [19]: 110%
- Activity [20]: 36.1%
- pIC50 [21]: < 4.00
- inhibition [22]: 80%
- Activity [23]: Active
- Activity [24]: 88%
- Activity [25]: 21.4%
- Activity [26]: 99%
- Activity [27]: 80%
- Activity [28]: 105%
- Activity [29]: 13.2%
- Activity [30]: 14.9%
- Activity [31]: 106%
- Activity [32]: 94%
- Activity [33]: 129%
- Activity [34]: 63%
- Activity [35]: 110%
- pIC50 [36]: 6.13
- Activity [37]: 76%
- inhibition [38]: 59%
- pIC50 [39]: 6.10
- pIC50 [40]: 6.07
- Activity [41]: 104%
- Activity [42]: 130%
